The data set is described as follows: Toxicity liver stage against HepG2, at 10uM. The format is cell-based. Also noted: test concentration 10 uM, cell line HepG2-A16-CD81EGFP. Particulars: human, HepG2-A16-CD81EGFP cells; read-out: INHIBITION
An outline of the steps: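 Uninfected HepG2-A16-CD81EGFP cells, 3 × 10^3 per well, 1536-well, plated on prespotted compound at 10 μM final, parasite-free screening media added to match infected plates; puromycin 10 μM positive, DMSO 0.5% negative; run in parallel with 48 h PbLuc assay at 37 °C, 5% CO2; viability by CellTiter-Glo luminescence, normalized to controls.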
With `CC(C)c1noc(OCC(=O)N(C)C(C)C)n1`, the cytotoxicity at 10 µM is -12.6%.

For the compound `CC(C)CN1CCOC[C@H](Oc2ccc(S(C)(=O)=O)cc2)C1`, the cytotoxicity at 10 µM is -1.67%.

For the compound `CN(C)CC1(O)CCN(C(=O)Cc2ccc3c(c2)CCC3)C1` (stereo unspecified), the cytotoxicity at 10 µM is -7.84%.

`CCCn1ncc(-c2nc3c(cnn3CC)[nH]2)c1C`: the cytotoxicity at 10 µM was determined as 4.05%.

Regarding `COc1c(Br)cc(Cl)cc1NCc1c(C)noc1C`, the cytotoxicity at 10 µM is 12.8%.

For the compound `CCc1nsc(NC2CC(=O)N(C(C)(C)C)C2)n1` (stereo unspecified), the cytotoxicity at 10 µM worked out at 5.6%.

Regarding `CCOc1ccc(NCc2cnc(N3CCN(C)CC3)nc2)cn1`, the cytotoxicity at 10 µM is -0.512%.

Take `Cc1nc(O)cc(C2CCCN(C(=O)COCc3ccccc3)C2)n1` (stereo unspecified): the cytotoxicity at 10 µM was -11%.

Turning to `CCO[C@@H]1C[C@H]2CN(Cc3ccc(C)o3)CCN2C1`, the cytotoxicity at 10 µM was -149%.

On to `CCn1c(C2CCN(C(=O)c3cc(CC(C)C)on3)CC2)nn(C)c1=O`, for which the cytotoxicity at 10 µM was -3.89%.

Turning to `CSc1ncc(CNC(C)c2cnn(-c3ccc(F)cc3F)c2C)cn1` (stereo unspecified), the cytotoxicity at 10 µM came to 2.77%.

`O=C(c1ccc[nH]1)N1CCOCC2(C1)CN(c1ccccc1)C(=O)CO2` (stereo unspecified): the cytotoxicity at 10 µM is -1.05%.

For the compound `CCn1ccnc1CN1CCCN(C(=O)c2csc(C)n2)CC1`, the cytotoxicity at 10 µM is -2.84%.

On to `CCCC(C)C(=O)Nc1ccc(OC)nc1N1CCN(C(C)=O)CC1` (stereo unspecified), for which the cytotoxicity at 10 µM was -5.46%.

As for `Cc1cc(CN2CCN(Cc3cnc4c(c3)c(C)nn4C)CC2)on1`, the cytotoxicity at 10 µM is -12.6%.

Regarding `CNS(=O)(=O)c1ccc(CN2CCCN(Cc3ccncc3)CC2)cc1`, the cytotoxicity at 10 µM came out at 7.06%.

In the case of `Cc1noc(C(C)C)c1C(=O)NCc1cccnc1`, the cytotoxicity at 10 µM came out at 3.93%.

With `COc1nccnc1N1CCC2(CC1)[C@H](O)C[C@@H]2OCCN(C)C`, the cytotoxicity at 10 µM came to 4.56%.

Consider `CCn1ncc(NC(=O)c2cc(C3CC3)nc3c2c(C)nn3C)c1C`, for which the cytotoxicity at 10 µM is -3.32%.

`Fc1ccc(-c2noc([C@@H]3Cc4nc[nH]c4CN3)n2)cc1`: the cytotoxicity at 10 µM was -5.9%.

For the compound `COc1ccc(CNC2CCC(O)CC2)cc1OCCCC#N` (stereo unspecified), the cytotoxicity at 10 µM is -2.56%.

As for `Cc1nc(NC(=O)C(C)N(C)Cc2cccc(C#N)c2)sc1C` (stereo unspecified), the cytotoxicity at 10 µM is -0.506%.

Take `CC(C)S(=O)(=O)N1CCC(c2cc3n(n2)[C@@H](C(F)(F)F)C[C@@H](C)N3)CC1`: the cytotoxicity at 10 µM was -13.5%.

In the case of `CN(CCO)CC1COCCN1C(=O)CCC1CCCC1` (stereo unspecified), the cytotoxicity at 10 µM was -9.83%.

In the case of `Cc1oc(C(=O)O)cc1S(=O)(=O)Nc1ccc(Cl)c(Cl)c1`, the cytotoxicity at 10 µM was -0.532%.

In the case of `Cc1ccccc1N1CCN(c2ccncn2)C(C)C1` (stereo unspecified), the cytotoxicity at 10 µM turned out to be 22.6%.

As for `Cc1ncsc1C(=O)N[C@@H](Cc1ccccc1)C(N)=O`, the cytotoxicity at 10 µM is -44.9%.

Turning to `CC1CCCCN1C1CN(c2nc(C3CCCC3)nc3c2cnn3C)C1` (stereo unspecified), the cytotoxicity at 10 µM is -0.699%.

For the compound `CN(C)[C@H]1CCCCN(C(=O)COCc2nc3cc(F)ccc3[nH]2)C1`, the cytotoxicity at 10 µM came to 0.185%.

With `Cc1cc(CN2CCc3nn(C)c(=O)cc3C2)no1`, the cytotoxicity at 10 µM is -9.01%.

Regarding `Cc1ccc(-c2noc(C3CCN3C(=O)c3cc[nH]n3)n2)s1` (stereo unspecified), the cytotoxicity at 10 µM is 8.47%.

For the compound `O=C(CN1CCCC(Cn2cncn2)C1)NCCc1cccs1` (stereo unspecified), the cytotoxicity at 10 µM is -17.6%.

Consider `CN(C)C(=O)N1CCCC2(CCN(c3ccsc3)C2=O)C1` (stereo unspecified), for which the cytotoxicity at 10 µM was -72.5%.

`COCc1nc(CNc2cc(C)nc(N3CCCCC3)n2)no1`: the cytotoxicity at 10 µM was 9.84%.

In the case of `CSCCN1CCC(NC(=O)OC(C)(C)C)CC1`, the cytotoxicity at 10 µM was 12.3%.

Turning to `O=C(N[C@H]1CCCC[C@@H]1O)c1cccc(-c2nc3ccccc3[nH]2)c1`, the cytotoxicity at 10 µM is -3.65%.

Consider `COc1cccc(CN(C)Cc2ccc(C#N)cc2)c1OC`, for which the cytotoxicity at 10 µM was -8.34%.

Consider `Cc1cnc(N2CC3(CCN(C(=O)c4ccoc4)C3)C2)nc1`, for which the cytotoxicity at 10 µM was -10.1%.

Regarding `CCN(Cc1noc(CC(C)C)n1)Cc1cc2ccc(F)cc2[nH]c1=O`, the cytotoxicity at 10 µM was found to be 3.34%.

Turning to `Cc1noc([C@@H]2C[C@H]3OCC[C@H]3N(S(=O)(=O)c3ccccc3)C2)n1`, the cytotoxicity at 10 µM is -126%.

As for `CN1CCN(C(CNC(=O)CCn2cccn2)c2cccs2)CC1` (stereo unspecified), the cytotoxicity at 10 µM came out at 24.4%.

On to `CNc1cncc(C2CCCN2C(=O)c2ccc3oc(C)cc3c2)n1` (stereo unspecified), for which the cytotoxicity at 10 µM came out at 4.52%.

In the case of `CN(C)c1ncnc2c1CCN(S(=O)(=O)c1ccccc1C(F)(F)F)C2`, the cytotoxicity at 10 µM was determined as 21.3%.

As to `Cc1ccc(NC(C)(C)c2nnnn2-c2ccc(Cl)cc2)c(C)c1`, the cytotoxicity at 10 µM amounted to 55.4%.

With `Cc1nc(C2CCCN(C(=O)c3ccc(S(C)(=O)=O)cc3)C2)no1` (stereo unspecified), the cytotoxicity at 10 µM was -11.3%.

For `O=C(CO[C@@H]1CC[C@H]2[C@H]1OCCN2Cc1ccccn1)N1CCCC1`, the cytotoxicity at 10 µM was -3.98%.

With `CNc1ncc(C(=O)N[C@H]2CN(CCCSC)C[C@@H]2C2CC2)cn1`, the cytotoxicity at 10 µM worked out at 1.33%.

As to `CC(=O)N(Cc1ncc(C)o1)C1CCN(Cc2sc(C)nc2C)C1` (stereo unspecified), the cytotoxicity at 10 µM is -19.8%.

For `Cc1oc(-c2ccco2)nc1CC(=O)N1CCN(C2CCC2)CC1`, the cytotoxicity at 10 µM was determined as 4.33%.

Turning to `CC(CNC(=O)N1CCN(Cc2ccon2)CC1)Cc1cccs1` (stereo unspecified), the cytotoxicity at 10 µM is -1.26%.

Regarding `Cc1ccccc1C(=O)NCc1ccc(N2CCNC(=O)C2)cc1`, the cytotoxicity at 10 µM was -9.67%.

With `COc1ccc2c(c1)C(C(=O)N(C)CCn1ccnc1C)CC(=O)N2` (stereo unspecified), the cytotoxicity at 10 µM is -44.8%.

As for `Cc1cc(F)ccc1NS(=O)(=O)c1cc2c(c(C(=O)O)c1)OCCO2`, the cytotoxicity at 10 µM is -6.56%.

As for `COc1ccc(C(=O)N2CCC(Nc3cccnn3)CC2)cn1`, the cytotoxicity at 10 µM was 4.07%.

For `CSCc1cc(F)ccc1CNC(=O)N1CCC[C@@H]1CO`, the cytotoxicity at 10 µM is 4.8%.

As for `O=C(COCC(F)(F)C(F)F)N1CCC(c2ncc[nH]2)CC1`, the cytotoxicity at 10 µM is -53.9%.

As for `CC(C)Cn1ccnc1CNC(=O)N1CCCC1CN1CCOCC1` (stereo unspecified), the cytotoxicity at 10 µM was -6.29%.

Consider `c1cc(CNCc2ccnc(N3CCOCC3)c2)c2c(c1)OCO2`, for which the cytotoxicity at 10 µM is 2.75%.

In the case of `CCN(CC)C(=O)Cn1c(C)cc2nc(SC)n(CC(C)C)c(=O)c21`, the cytotoxicity at 10 µM is -12.8%.

Consider `COc1c(CNC2CCN(C(C)(C)C)CC2)c(C(C)C)nn1C`, for which the cytotoxicity at 10 µM was -10.9%.

Take `CN(c1nc(Cn2cc(Br)ccc2=O)cs1)C1CC1`: the cytotoxicity at 10 µM was determined as 8.34%.

In the case of `Cc1nccn1C1CCCN(C(=O)c2ccnc(-n3ccnc3)c2)C1` (stereo unspecified), the cytotoxicity at 10 µM was determined as 0.998%.

With `Cc1nc2c(c(NCCc3nc(C)c(Cl)s3)n1)CCNCC2`, the cytotoxicity at 10 µM was -9.28%.

Consider `Cc1ncccc1OC1(C(=O)NCCCN2CCOCC2)CCNCC1`, for which the cytotoxicity at 10 µM was -10.8%.

Consider `Clc1ccccc1C1(c2ccnc(C3CCCC3)n2)CCNCC1`, for which the cytotoxicity at 10 µM came out at 18.2%.

With `Cc1ccc(C2CCCCCN2CCNS(C)(=O)=O)o1` (stereo unspecified), the cytotoxicity at 10 µM stood at 0.395%.

`CC(C)(C)c1n[nH]c(C2CN(C(=O)CCc3cscn3)CCO2)n1` (stereo unspecified): the cytotoxicity at 10 µM is -17.3%.

For `Cc1cc(C2CCCN2CCC(=O)N2CCc3sccc3C2)no1` (stereo unspecified), the cytotoxicity at 10 µM is -16.1%.

Turning to `Cc1ccc(C(=O)NCC(O)c2ccc(F)c(F)c2)c(=O)[nH]1` (stereo unspecified), the cytotoxicity at 10 µM was -3.09%.

Regarding `COCCNC(=O)NC(c1ccccc1)c1ccccc1OC` (stereo unspecified), the cytotoxicity at 10 µM is -0.238%.

Consider `O=C(c1cc(Cl)c(Br)[nH]1)N1CCN(Cc2ccco2)CC1`, for which the cytotoxicity at 10 µM was -55.7%.

Turning to `Cc1cc(CN2CCC3(CC2)COC(COc2ccccn2)C3)no1` (stereo unspecified), the cytotoxicity at 10 µM is 5.8%.

With `CC(=O)N1CCc2c(nc(-c3cccnc3)nc2N(C)CC(O)CO)C1` (stereo unspecified), the cytotoxicity at 10 µM is -2.03%.

For the compound `Cc1ncc(-c2ccnc(N3CC[C@H](O)C3)n2)c(-c2cccnc2)n1`, the cytotoxicity at 10 µM is -8.49%.

As for `N#Cc1ccc(NCc2cccc(COC3CCOCC3)c2)nc1`, the cytotoxicity at 10 µM came out at 32.4%.

Turning to `COC(=O)NC1(C(=O)Nc2ccc(-c3ncc[nH]3)cc2)CCCC1`, the cytotoxicity at 10 µM is -14.4%.

Take `O=C(N1CCOCC1)[C@@]12CCO[C@@H]1CCN(Cc1ccccc1F)C2`: the cytotoxicity at 10 µM is 2.99%.

Regarding `CN(C)Cc1nc(C2(NC(=O)Nc3ccccc3)CCCC2)no1`, the cytotoxicity at 10 µM was -0.871%.

In the case of `COc1cccc(-c2ncc(CN3C[C@H]4CC[C@@H](C3)N(C)C4=O)s2)c1`, the cytotoxicity at 10 µM was 6.74%.

On to `Cc1nc(C)n(CC2CCCN2CC(=O)NCCc2cccs2)n1` (stereo unspecified), for which the cytotoxicity at 10 µM was -0.749%.

Take `CCc1cc(C(=O)N2CCC(O)(Cn3ccc4ccncc43)CC2)no1`: the cytotoxicity at 10 µM is -18.7%.

With `CCn1c(C)nc2cc(NC(=O)CC3CCCCO3)ccc21` (stereo unspecified), the cytotoxicity at 10 µM is 5.36%.

For `COC(=O)NCC(=O)NC1(C)CCc2ccccc2C1` (stereo unspecified), the cytotoxicity at 10 µM is 4.29%.

As for `CCc1nc(CN2CCCN(C(=O)C(C)COC)CC2)cs1` (stereo unspecified), the cytotoxicity at 10 µM is -0.884%.

On to `CCc1ccccc1OCCN(C)C(=O)CCN1CCCO1`, for which the cytotoxicity at 10 µM is -43%.

`COc1cccc(C(C)N2CCN(S(=O)(=O)c3ccccc3)CC2)c1` (stereo unspecified): the cytotoxicity at 10 µM was 5.11%.

On to `COCC1CC2(CCN(Cc3ccoc3)CC2)CN1Cc1ccccn1` (stereo unspecified), for which the cytotoxicity at 10 µM was -98.8%.

As to `CCOC(C)C(=O)Nc1ccc2c(ccn2CC)c1` (stereo unspecified), the cytotoxicity at 10 µM was 0.877%.

In the case of `CN1CC2(CCCN(c3cc(N4CCCCC4)ncn3)C2)OC1=O` (stereo unspecified), the cytotoxicity at 10 µM is -39.7%.

As for `CC(=O)N1CCN(CCNc2ncc(Br)cc2C)CC1`, the cytotoxicity at 10 µM stood at 2.86%.

`COC(=O)c1ccc(C(=O)N2CCC(c3nnc(C)s3)CC2)cc1`: the cytotoxicity at 10 µM was 4.95%.

For `COCCn1ccc2ccc(C(=O)O)cc21`, the cytotoxicity at 10 µM was -9.13%.

Consider `COc1ccc(F)c(-c2ccnc(N)c2)c1`, for which the cytotoxicity at 10 µM was determined as 8.52%.

For `Cc1nn(-c2ccccc2)c2c1c(C(F)F)cc(=O)n2CC(=O)O`, the cytotoxicity at 10 µM worked out at 7.73%.

With `CS(=O)(=O)N[C@@H]1CN(Cc2ccccc2)C[C@@H]2CCCO[C@@H]21`, the cytotoxicity at 10 µM was found to be 2.58%.

As for `Cc1cnn(CC2CCCCN2CC(=O)Nc2c(C)n[nH]c2C)c1` (stereo unspecified), the cytotoxicity at 10 µM was 1.8%.

For the origin of these results see ChEMBL document CHEMBL4513216, “Probing the Open Global Health Chemical Diversity Library for Multistage-Active Starting Points for Next-Generation Antimalarials” (ACS Infect Dis, 2020).
